Results from PubChem BioAssay AID588724 (Johns Hopkins Ion Channel Center, 2011).
Where “and” joins values, the source holds several entries; their conditions need not be identical. Equal entries are not always repeated. Calls of active or inactive are those of the source.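 Rule for the calls: active = blocks the KCNK9 potassium channel at some tested dose and a concentration-response curve can be fitted; inactive = no blocking at any dose, or no curve could be fitted.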

Target: Potassium channel subfamily K member 9 (Homo sapiens) (UniProt Q9NPC2)
Test: KCNK9 channel inhibitors, concentration-response, SAR follow-up, cell-based, round III (AID 588724)
Details: HEK293-KCNK9, FluxOR thallium flux fluorescence
In short: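 System – stable KCNK9-expressing HEK293 cells · Schedule – dye loading 90 min, compound 20 min, both room temperature, dark · Signal – FluxOR thallium-sensitive dye fluorescence, 10 s baseline, 110 s post-stimulus recording · Repeats – replicates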

Potassium channel subfamily K member 9 (Homo sapiens), sequence (Q9NPC2 whole entry, looked up): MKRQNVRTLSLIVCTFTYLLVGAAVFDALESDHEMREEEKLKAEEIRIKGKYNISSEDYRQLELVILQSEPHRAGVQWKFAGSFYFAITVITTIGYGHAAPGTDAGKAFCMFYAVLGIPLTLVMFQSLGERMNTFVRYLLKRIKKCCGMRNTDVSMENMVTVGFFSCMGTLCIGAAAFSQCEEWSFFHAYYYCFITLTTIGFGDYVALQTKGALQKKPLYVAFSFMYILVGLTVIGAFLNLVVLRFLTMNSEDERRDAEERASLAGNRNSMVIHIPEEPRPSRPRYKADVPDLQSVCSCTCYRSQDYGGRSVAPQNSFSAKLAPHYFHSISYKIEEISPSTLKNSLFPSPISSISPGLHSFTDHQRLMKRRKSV

IC50 | Structure (SMILES)
2.37 µM | CC(C1CC2CCC1C2)n1c(-c2ccccn2)n[nH]c1=S (stereo not drawn)
1.39 µM | CC(C1CC2CCC1C2)n1c(SCc2ccccc2)nnc1-c1ccco1 (stereo not drawn)
9.14 µM | COc1ccc(C(=O)CSc2nnc(-c3ccco3)n2C(C)C2CC3CCC2C3)cc1 (stereo not drawn)
8.46 µM | CC(C1CC2CCC1C2)n1c(SC(F)F)nnc1-c1ccco1 (stereo not drawn)
1.39 µM | CC(C1CC2CCC1C2)n1c(-c2cccn2C)n[nH]c1=S (stereo not drawn)
2.57 µM | COc1cccc(Cc2n[nH]c(=S)n2C(C)C2CC3CCC2C3)c1 (stereo not drawn)
4.65 µM | COc1cccc(C(=O)CSc2nnc(-c3ccco3)n2C(C)C2CC3CCC2C3)c1 (stereo not drawn)
13.4 µM | CC(NC(=O)c1ccco1)C1CC2CCC1C2 (stereo not drawn)
2.24 µM | COc1ccc(CCSc2nnc(-c3ccco3)n2C(C)C2CC3CCC2C3)cc1OC (stereo not drawn)
2.36 µM | COc1cccc(-c2n[nH]c(=S)n2C(C)C2CC3CCC2C3)c1OC (stereo not drawn)
5.21 µM | CC(C1CC2CCC1C2)n1c(SCC(=O)c2ccccc2)nnc1-c1ccco1 (stereo not drawn)
1.17 µM | CC(C1C2CCC1CC2)n1c(-c2ccco2)n[nH]c1=S (stereo not drawn)
21.4 µM | CSc1nnc(-c2ccco2)n1C(C)C1CC2CCC1C2 (stereo not drawn)
0.292 µM | CC(CC1CC2CCC1C2)n1c(-c2ccco2)n[nH]c1=S (stereo not drawn)
17.7 µM | CC(C1CC2CCC1C2)n1c(SCC#N)nnc1-c1cccs1 (stereo not drawn)
1.03 µM | COc1cc(OC)cc(-c2n[nH]c(=S)n2C(C)C2CC3CCC2C3)c1 (stereo not drawn)
0.732 µM | CC(C)c1ccccc1C(=O)Nc1cccc(NC(=O)c2ccccc2OC(F)(F)F)c1
16.4 µM | CC(C1CC2CCC1C2)n1c(-c2ccco2)nnc1C(F)(F)F (stereo not drawn)

IC50 | Structure (SMILES)
0.11 µM | CC(C1CC2CCC1C2)n1c(-c2cccs2)n[nH]c1=S (stereo not drawn)
0.907 µM | CC(CCC1CCCC1)n1c(-c2ccco2)n[nH]c1=S (stereo not drawn)
0.134 µM | CC(C1CC2CCC1C2)n1c(-c2cccc(F)c2)n[nH]c1=S (stereo not drawn)
0.15 µM and 0.29 µM | CC(C1CC2CCC1C2)n1c(-c2ccco2)n[nH]c1=S (stereo not drawn)
0.187 µM | C[C@H](C1CCCCC1)n1c(-c2ccco2)n[nH]c1=S
0.236 µM | COc1ccccc1C(=O)Nc1cccc(NC(=O)c2cccc3ccccc23)c1
1.7 µM | CC(C1CC2CCC1C2)n1cnnc1-c1ccco1 (stereo not drawn)
0.0651 µM | CC(C)Oc1ccccc1C(=O)Nc1cccc(NC(=O)c2ccccc2OC(F)(F)F)c1
1.6 µM | CC(C1CC2CCC1C2)n1c(SCC(=O)c2ccc3c(c2)OCO3)nnc1-c1ccco1 (stereo not drawn)
7.77 µM | CC(C1CC2CCC1C2)n1c(SCC(=O)c2ccc(Cl)c(Cl)c2)nnc1-c1ccco1 (stereo not drawn)
1.84 µM | COc1ccc(C(=O)CSc2nnc(-c3ccco3)n2C(C)C2CC3CCC2C3)cc1OC (stereo not drawn)
2.27 µM | CC(C1CC2CCC1C2)n1c(-c2cccc(N(C)C)c2)n[nH]c1=S (stereo not drawn)
18 µM | COc1cccc(-c2nnc(S(C)(=O)=O)n2C(C)C2CC3CCC2C3)c1 (stereo not drawn)
0.109 µM | CC(C1CC2CCC1C2)n1c(-c2ccccc2F)n[nH]c1=S (stereo not drawn)
9.41 µM | C[C@@H](C1CCCCC1)n1c(-c2ccco2)n[nH]c1=S
3.58 µM | CC(C1CCCCC1)n1c(-c2ccco2)n[nH]c1=S (stereo not drawn)
0.361 µM | CC(C1CC2CCC1C2)N(C)C(=O)c1ccco1 (stereo not drawn)

Same assay, conditions: HEK293-KCNK9, FluxOR thallium flux fluorescence; at 30 µM (top of the series)

normalised flux ratio, lower = inhibition | Structure (SMILES)
inactive | CC(C1CC2CCC1C2)n1c(-c2cccnc2)n[nH]c1=S (stereo not drawn)
inactive | CC(c1cccc2ccccc12)n1c(-c2ccco2)n[nH]c1=S (stereo not drawn)
inactive | CC(C1CC2CCC1C2)n1c(-c2ccncc2)n[nH]c1=S (stereo not drawn)
inactive | S=c1[nH]nc(-c2ccco2)n1CC1CC2CCC1C2 (stereo not drawn)
inactive | CC(C1CC2CCC1C2)n1c(-c2ccc(N(C)C)cc2)n[nH]c1=S (stereo not drawn)
inactive | COc1ccccc1C(=O)Nc1cc(NC(=O)c2ccccc2C(C)C)ccc1F
inactive | CC(C1CC2CCC1C2)n1c(-c2ccco2)n[nH]c1=O (stereo not drawn)
inactive | S=c1[nH]nc(-c2ccco2)n1C1CC2CCC1C2 (stereo not drawn)
